Data from ChEMBL document CHEMBL1142583, “Cytotoxic flavonol glycosides from Triplaris cumingiana” (2005).
Converted amounts (≈) assume the structure as drawn.

What was measured:
Format in all cases: functional
MCF7 = experiment: Cytotoxicity against human MCF7 cell
Summary of the method: (§1)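 Human cancer cell panel: MCF-7 (breast), H-460 (lung) and SF-268 (central nervous system), run by the Monks et al. protocol; adriamycin served as the reference compound.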

SF-268 = experiment: Cytotoxicity against human SF-268 cells; summary of the method: as §1
NCI-H460 = experiment: Cytotoxicity against human H460 cells; summary of the method: as §1

Compound	GI50 (MCF7) [µg/mL]	GI50 (SF-268) [µg/mL]	GI50 (NCI-H460) [µg/mL]
O=C(OC[C@@H]1O[C@@H](Oc2c(-c3ccc(O)c(O)c3)oc3cc(O)cc(O)c3c2=O)[C@H](O)[C@H]1O)c1cc(O)c(O)c(O)c1	1.4 (≈ 2.39 µM)	2.3 (≈ 3.92 µM)	1.2 (≈ 2.05 µM)
O=c1c(O)c(-c2ccc(O[C@@H]3O[C@@H](CO)[C@H](O)[C@H]3O)c(O)c2)oc2cc(O)cc(O)c12	9.1 (≈ 21 µM)	> 10	7.3 (≈ 16.8 µM)
O=C(OC[C@H]1O[C@@H](Oc2c(-c3ccc(O)c(O)c3)oc3cc(O)cc(O)c3c2=O)[C@H](O)[C@@H](O)[C@@H]1O)c1cc(O)c(O)c(O)c1	> 10	> 10	> 10
O=C(OC[C@@H]1O[C@@H](Oc2c(-c3ccc(O)cc3)oc3cc(O)cc(O)c3c2=O)[C@H](O)[C@H]1O)c1cc(O)c(O)c(O)c1	9 (≈ 15.8 µM)	> 10	> 10
O=C(OC[C@H]1O[C@@H](Oc2c(-c3ccc(O)c(O)c3)oc3cc(O)cc(O)c3c2=O)[C@H](O)[C@@H](O)[C@@H]1OC(=O)c1cc(O)c(O)c(O)c1)c1cc(O)c(O)c(O)c1	> 10	> 10	3 (≈ 3.9 µM)
